Dynein cargo inh – dynein cargo transport inhibition | 3617.4 mouse cells, GR-EGFP nuclear translocation imaging; test concentration mostly 20 µM; stimulated with dexamethasone, 1 µM; active compounds read low | z-score, hits read low | 220,000 compounds, 0.47% hits | AID 1381;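 active = plate z-score of nuclear minus cytoplasmic receptor signal below a set negative limit, without overly bright fluorescence or cell loss, cut at about -3.5 in these data, passing the limit was not always enough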;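 also: z-score of nuclear minus cytoplasmic ring GR-EGFP intensity difference per well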
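Also added – dexamethasone, 1.0 µM final · Buffer or medium – tet-free, stripped-serum medium · Schedule – induction 48 h, compound 1 h, agonist 30 min · Detection – formaldehyde fixation, Hoechst nuclear stain, 10x automated fluorescence imaging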
Tb hexokinase – T. brucei hexokinase 1 inhibition; recombinant TbHK1, G6PDH-coupled NADH A340; inhibition, % at 10 µM; 220,000 compounds, 0.11% hits; AID 1430;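 active = inhibition of 50% or more in the single-dose primary screen; inactive = inhibition below 50%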
Autophagy HCS – modulators of autophagy | calls only at 10 µM (by protocol) | AID 463193 | 190,000 compounds, 0.98% hits | MEF GFP-LC3 puncta imaging; test concentration mostly 10 µM;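 active = percentage of spot-positive cells more than 3 SD above its plate mean, without a fluorescence outlier flag or 80% toxicity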;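 also: spot-positive cell cutoff set from DMSO-treated cells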
PERK inh – human PERK inhibition, primary cell-based screen. Q9NZJ5. CHO PERK-DD fusion, SEAP luminescence translation reporter. inhibition, % at 5.6 µM. 220,000 compounds, 0.17% hits. AID 1416;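 active = inhibition above the mean inhibition of all tested compounds plus 3 SD, set separately per screening campaign, cut at about 2.9% in these data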;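 also: PERK kinase domain activated by AP20187 dimerizer at 100 nM; 0% = DMSO with dimerizer and 100% = rapamycin at 8.4 µM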
Target sequence (Q9NZJ5 whole entry, looked up, the tested form may be a part): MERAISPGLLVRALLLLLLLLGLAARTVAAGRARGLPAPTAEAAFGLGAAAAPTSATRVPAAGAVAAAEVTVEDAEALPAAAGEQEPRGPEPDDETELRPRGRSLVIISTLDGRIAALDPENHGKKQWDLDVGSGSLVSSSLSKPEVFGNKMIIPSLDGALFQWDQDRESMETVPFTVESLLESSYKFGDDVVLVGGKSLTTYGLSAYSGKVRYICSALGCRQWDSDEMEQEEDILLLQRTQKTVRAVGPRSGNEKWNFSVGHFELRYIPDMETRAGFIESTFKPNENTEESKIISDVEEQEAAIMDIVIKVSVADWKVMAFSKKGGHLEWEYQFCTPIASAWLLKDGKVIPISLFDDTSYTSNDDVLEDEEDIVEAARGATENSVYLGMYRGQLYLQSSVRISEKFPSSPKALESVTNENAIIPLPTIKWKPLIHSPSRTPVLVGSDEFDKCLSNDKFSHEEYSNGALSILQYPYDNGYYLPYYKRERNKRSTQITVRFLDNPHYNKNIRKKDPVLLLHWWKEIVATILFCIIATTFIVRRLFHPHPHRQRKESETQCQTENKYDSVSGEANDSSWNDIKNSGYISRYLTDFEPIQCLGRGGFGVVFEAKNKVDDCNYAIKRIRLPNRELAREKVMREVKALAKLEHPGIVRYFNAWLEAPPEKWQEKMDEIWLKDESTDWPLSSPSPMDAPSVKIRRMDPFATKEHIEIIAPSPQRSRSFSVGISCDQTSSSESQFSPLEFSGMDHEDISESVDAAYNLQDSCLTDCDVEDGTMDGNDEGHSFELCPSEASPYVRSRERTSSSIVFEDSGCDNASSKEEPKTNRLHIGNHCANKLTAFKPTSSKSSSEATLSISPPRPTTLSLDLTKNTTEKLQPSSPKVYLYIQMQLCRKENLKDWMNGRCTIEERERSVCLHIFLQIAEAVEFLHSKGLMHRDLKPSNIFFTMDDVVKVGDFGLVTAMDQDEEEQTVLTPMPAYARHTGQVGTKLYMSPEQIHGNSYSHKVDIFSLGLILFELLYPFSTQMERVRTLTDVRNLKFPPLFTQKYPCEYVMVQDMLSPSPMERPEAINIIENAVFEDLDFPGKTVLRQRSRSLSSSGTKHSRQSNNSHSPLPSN
HSV replic up – increases HSV replication in cells | 220,000 compounds, 0.005% hits | maximum fold increase | HSV replication augmentation in cells, fold increase | AID 1956; in the data active = maximum fold increase above about 1.5; tested in PC3 cells
HKDC1 inh – HKDC1 (human) hexokinase inhibition | Q2TB90 | recombinant HKDC1, G6PDH/diaphorase resazurin coupled fluorescence | AID 493160 | inhibition, % at 20 µM | 340,000 compounds, 0.16% hits;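 active = inhibition above about 35% when tested at 20 µM, limit read from the data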;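 also: plate controls were DMSO wells with enzyme for no effect and DMSO wells lacking enzyme for full effect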
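Assay system: in-house recombinant HK5 (HKDC1) enzyme. Input: HKDC1 at 5 µg/mL. Medium: Tris pH 8.0 buffer with MgCl2, Tween-20, BSA, BME. Dosing: single 20 µM dose. Schedule: 90 min reaction incubation at room temperature, dark. Signal: resazurin-to-resorufin fluorescence via G6PDH and diaphorase coupling, 525/613 nm. Controls: DMSO-enzyme wells negative, buffer-substituted wells positive.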
HKDC1 act conf2 – HKDC1 (human) activation, single-dose confirmed; shares compounds with HKDC1 inh; recombinant HKDC1, G6PDH/diaphorase resazurin fluorescence; active compounds read low; inhibition, % at 20 µM; 740 compounds, 14% hits; AID 504708;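 active = inhibition at or below a set negative limit, negative inhibition meaning the enzyme was activated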
Starred values were filed as active, the others as inactive; i = inactive; ? = inconclusive; nt = not tested or not shown; + = active, no number. Sampled rows, rich in hits. Any-hit rate of the full collection: about 1.2%.

SMILES	Dynein cargo inh	Tb hexokinase	Autophagy HCS	PERK inh	HSV replic up	HKDC1 inh	HKDC1 act conf2
COc1cc2c(C#N)c(N3CCc4ccccc4C3)nc(N)c2c(N)n1	3.5	15	i	-1	i	41*	-21
FC(F)(F)Oc1ccc(Nc2nc(N3CCOCC3)nc(N3CCOCC3)n2)cc1	nt	nt	nt	nt	nt	0	nt
COC(=O)C1Cc2c([nH]c3ccccc23)CN1C(C)=O (configuration not stated)	nt	nt	nt	nt	nt	2	nt
O=C(Cc1cccc(F)c1F)NC1CCCN(Cc2ccc(Cl)cc2)C1 (configuration not stated)	nt	nt	nt	nt	nt	-2	nt
O=C(CSc1nnc(C2CC2)n1C1CC1)c1cc(F)ccc1F	nt	nt	nt	nt	nt	-5	nt
O=c1c2ccccc2nc(/C=C/c2cccnc2)n1CCc1ccccc1	-2.1	-32	nt	-2	i	34	39
CN(C)c1ccc(CNc2ccc3c(c2)ncn3C(C)(C)C)cc1	nt	nt	nt	nt	nt	1	nt
COc1cc(N(C)C)ccc1C=c1c2ccccc2n2c1cc(-c1ccccc1)[n+]2C	nt	nt	nt	nt	nt	41*	37
O=c1ccc(-c2ccc(S(=O)(=O)Nc3cccc(Br)c3)o2)n[nH]1	nt	nt	nt	nt	nt	2	nt
COc1ccc(/C=C/C(=O)NC(=S)NNC(=O)c2cnccn2)cc1	-1.2	-85	nt	-1	i	-40	-58*
CCc1nc2sc3c(=O)[nH]cnc3c2c2c1CSC(C)(C)C2	0.26	-10	nt	0	i	37*	31
C[C@H]1CN(S(=O)C(C)(C)C)[C@H](CCO)/C1=C\c1ccccc1 (some centres not stated)	nt	nt	nt	nt	nt	-7	nt
O=C(CSc1n[nH]c(=O)[nH]c1=O)Nc1ccc2c(c1)C(=O)c1ccccc1C2=O	1.1	2	nt	1	i	52*	14
CCOC(=O)C(C(=O)OCC)c1cc(Br)c2noc3c2c1C(=O)c1ccccc1-3	9.3	-9	+	0	nt	54*	28
CN1C(=O)C2(NC(=O)c3ccccc3N2C)c2ccccc21 (configuration not stated)	-0.49	-9	nt	0	i	-2	nt
Cc1nn(C)c(C)c1N1C(=O)c2cccc3c(N)ccc(c23)C1=O	-0.57	-4	i	1	?	-6	nt
Oc1cc(-c2ccccc2)c2ccccc2c1	-0.95	25	i	1	i	27	-6
CCC(=O)OC1(C)C(=O)C2=COC(c3ccc(OC)cc3)=CC2=C(Br)C1=O (configuration not stated)	-0.93	-33	nt	nt	i	45*	30
CCOC(=O)c1cccc(NC(=O)COc2nsnc2N2CCOCC2)c1	nt	nt	nt	nt	nt	-2	nt
CCOCCCNc1nc2c(C)cccn2c(=O)c1/C=C1\SC(=S)N(C(C)CC)C1=O (configuration not stated)	-6.3	-30	nt	0	?	2	nt
CCC(=O)OCOc1ccc(/C=C2/CCC(CN(C)C)C2=O)cc1 (configuration not stated)	nt	nt	nt	nt	nt	2	nt
Nc1nc(-c2cccc(Br)c2)cs1	-0.74	-3	i	1	i	-65	-41*
COCCN1C(=O)C(=O)/C(=C(/O)c2ccc(S(=O)(=O)N3CCCCC3)cc2)C1c1ccc(OC)cc1 (configuration not stated)	nt	nt	nt	nt	nt	-2	nt
COc1cc(NS(=O)(=O)c2ccc(C)cc2)c2ncccc2c1	-0.47	-5	i	-1	i	10	nt
C=CCN1C(=O)C(C)(C)N(C(C)=O)c2ccccc21	-1.1	0	i	0	i	11	nt
SMILES	Dynein cargo inh	Tb hexokinase	Autophagy HCS	PERK inh	HSV replic up	HKDC1 inh	HKDC1 act conf2
CCOC(=O)C1=C(CSc2nc(-c3ccncc3)ccc2C#N)OC(N)=C(C#N)C1c1cccnc1 (configuration not stated)	-1.6	-16	i	1	i	7	nt
COC(=O)c1ccc(NCc2c(O)ccc(O)c2Br)cc1Cl	nt	nt	nt	nt	nt	45*	21
CCCCC[C@H](O)/C=C/[C@@H]1[C@@H](C/C=C\CCCC(=O)OC)[C@@H](O)C[C@H]1O	0.81	-9	i	1	i	77*	61
CCC(OC(=O)c1cccs1)C(=O)NCc1ccc2c(c1)OCO2 (configuration not stated)	-0.13	0	i	1	i	0	nt
O=S(=O)(NCCN1CCOCC1)c1cc(Cl)c(Cl)cc1Cl	nt	nt	nt	nt	nt	-9	nt
O=C(NC(=S)Nc1ccc2oc(-c3ccncc3)nc2c1)c1ccccc1F	0.13	-27	i	2	i	6	nt
CCN(CC(=O)Nc1ccc(NC(C)=O)cc1)C(=O)CCCSc1nc2ccccc2[nH]1	nt	nt	nt	nt	nt	2	nt
COc1ccc(C2=NNC(=Nc3cc(S(=O)(=O)N(C)C)ccc3C)SC2)c(OC)c1	-0.1	-39	nt	-2	i	-125	-120*
O=C(NC(=S)NNC(=O)c1cnccn1)c1ccc(F)cc1	-0.46	-4	i	1	i	-48	-36*
CC(=O)Nc1ccc(C2=NNC(=Nc3ccc(S(=O)(=O)N4CCOCC4)cc3)SC2)cc1	0.35	-31	nt	0	i	-339	-234*
COC(=O)CCC(=O)OC1(C)C(=O)C2=CN(c3ccccc3)C(c3ccc(OC)cc3)=CC2=C(Br)C1=O (configuration not stated)	nt	nt	nt	nt	i	38*	29
NC(=NCc1ccc2c(c1)OCO2)NC(=O)c1ccccc1	-0.63	1	i	2	i	29	17
C=CC(=O)N1C/C(=C/c2ccc(Cl)cc2)C(=O)/C(=C\c2ccc(Cl)cc2)C1	nt	nt	nt	nt	nt	45*	10
CC(NC(=O)CCSCc1ccccc1F)c1ccccc1 (configuration not stated)	nt	nt	nt	nt	nt	0	nt
CCC(c1nnc(SCC(=O)NC2CCCCC2)n1Cc1ccccc1)N(C)C (configuration not stated)	nt	nt	nt	nt	nt	5	nt
COc1cccc(OC)c1C(=O)Nc1ccnn1C	nt	nt	nt	nt	nt	-1	nt
Cc1cc(C(=O)COC(=O)c2ccccc2O)c(C)n1CC1CCCO1 (configuration not stated)	nt	nt	nt	nt	nt	-7	nt
COc1ccc(-c2nnc(SC)nc2-c2ccc(OC)c([N+](=O)[O-])c2)cc1[N+](=O)[O-]	nt	nt	nt	nt	nt	34	13
CCCCn1c(N)c(N(CC(C)C)C(=O)C2CCN(S(=O)(=O)c3ccc(OCC)cc3)CC2)c(=O)[nH]c1=O	nt	nt	nt	nt	nt	-6	nt
Oc1ccc(Br)cc1CNc1cccc2cccnc12	nt	nt	nt	nt	nt	40*	6
FC(F)(F)c1cc(C(F)(F)F)c2ccc(Oc3ccccc3)nc2n1	-0.17	-3	i	0	i	-2	nt
N#CCCN(Cc1ccccc1)C(=O)c1cccs1	-0.59	-1	nt	0	i	-1	nt
O=C(Nc1ccc(C(=O)NCCCN2CCN(c3ccc(F)cc3)CC2)cc1)C1=CSCCO1	nt	nt	nt	nt	nt	1	nt
Oc1ccc2ccccc2c1/C=N/c1nccs1	-0.56	5	i	1	i	37*	29
CC(C)(C)N=C1NN=C(c2ccc(S(=O)(=O)N3CCCCC3)cc2)CS1	nt	nt	nt	nt	nt	-67	-32
